From ChEMBL document CHEMBL1151771, “Lanostane-type triterpenes from the mushroom Astraeus pteridis with antituberculosis activity” (J Nat Prod, 2008)
Values after ≈ are worked out from the molar mass of the structure shown.

Tests used:
[1] = tested on: Mycobacterium tuberculosis; assay: Antimicrobial activity against Mycobacterium tuberculosis H37Rv by Alamar blue assay; assay type: functional
Outline: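 M. tuberculosis H37Rv (ATCC27294) in microplate Alamar Blue assay, fluorescence read-out. MIC taken as lowest concentration giving 90% fluorescence reduction relative to controls. Rifampin run in each test as positive quality control.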

Vero = assay: Cytotoxicity against african green monkey Vero cells upto 100 uM; assay type: cell-based; conditions: chlorocebus sabaeus
Outline: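 Vero cells (ATCC CCL-81) tested with a nonradioactive cell proliferation (CellTiter 96) assay. IC50 taken as the reciprocal dilution giving 50% inhibition of Vero cells.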

Row | SMILES | MIC [1] [mg/L] | Activity (Vero)
1 | C[C@H]([C@@H]1CC[C@H](C)C(=O)O1)[C@H]1CC[C@@]2(C)C3=C(CC[C@]12C)[C@@]1(C)CC[C@@H](O)C(C)(C)[C@@H]1CC3 | 58 (≈ 127 µM) | Non-toxic
2 | C[C@H]([C@@H]1CC[C@H](C)[C@@H](O)O1)[C@H]1CC[C@@]2(C)C3=C(CC[C@]12C)[C@@]1(C)CC[C@@H](O)C(C)(C)[C@@H]1CC3 | 34 (≈ 74.1 µM) | Non-toxic
3 | C[C@H]([C@@H]1CC[C@H](C)C(=O)O1)[C@H]1CC[C@@]2(C)C3=C(CC[C@]12C)[C@@]1(C)CCC(=O)C(C)(C)[C@@H]1CC3 [ASTRAHYGRONE] | 64 (≈ 141 µM) | Non-toxic
4 | C[C@H]([C@@H]1CC[C@H](C)[C@@H](O)O1)[C@H]1CC[C@@]2(C)C3=C(CC[C@]12C)[C@@]1(C)CC[C@H](O)C(C)(C)[C@@H]1CC3 [ASTRAPTERIDIOL] | > 64 | Non-toxic
5 | C[C@H]([C@@H]1CC[C@H](C)[C@@H](O)O1)[C@H]1CC[C@@]2(C)C3=C(CC[C@]12C)[C@@]1(C)CCC(=O)C(C)(C)[C@@H]1CC3 [ASTRAPTERIDONE] | > 64 | Non-toxic
